Reference: ChEMBL document CHEMBL4118126, “An orally available, brain-penetrant CAMKK2 inhibitor reduces food intake in rodent model” (Bioorg Med Chem Lett, 2018)
In brackets after ≈: the same amount, converted by molar mass.

Columns and labels:
[1] = Solubility of the compound in pH 7.4 phosphate buffer saline after 1 hr by chemiluminescence nitrogen detection method; assay type: physicochemical; settings: phosphate buffered saline
Procedure, shortened: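 Kinetic solubility: 10 mM DMSO stock diluted 1:20 into 10 mM phosphate-buffered saline pH 7.4, equilibrated 1 h at RT, filtered, and filtrate quantified by calibrated flow-injection chemiluminescent nitrogen detection.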

[2] = target: Calcium/calmodulin-dependent protein kinase kinase 2 (Mus musculus, UniProt Q8C078); experiment: Inhibition of CAMKK2 in mouse N39 cells assessed as decrease in AMPKalpha phosphorylation at T172 preincubated for 80 mins followed by […] addition by ELISA; assay type: cell-based
Procedure, shortened: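 Mouse N39 cells seeded ~1000 cells/well, cultured overnight at 37°C, 5% CO2, then exposed to compound in DMSO for 80 min before ionomycin stimulation ([…] as added). Cells were lysed in extraction buffer for 30 min on ice, then diluted into ice-cold lysis buffer containing protease and phosphatase inhibitors for MSD read-out.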

[3] = target: Mitogen-activated protein kinase 8 (Homo sapiens, UniProt P45983); experiment: Inhibition of JNK1 (unknown origin)
[4] = target: T1, Inhibitor of nuclear factor kappa-B kinase subunit alpha (Homo sapiens, UniProt O15111); experiment: Inhibition of IKK1 (unknown origin)
T1 sequence (O15111 whole entry): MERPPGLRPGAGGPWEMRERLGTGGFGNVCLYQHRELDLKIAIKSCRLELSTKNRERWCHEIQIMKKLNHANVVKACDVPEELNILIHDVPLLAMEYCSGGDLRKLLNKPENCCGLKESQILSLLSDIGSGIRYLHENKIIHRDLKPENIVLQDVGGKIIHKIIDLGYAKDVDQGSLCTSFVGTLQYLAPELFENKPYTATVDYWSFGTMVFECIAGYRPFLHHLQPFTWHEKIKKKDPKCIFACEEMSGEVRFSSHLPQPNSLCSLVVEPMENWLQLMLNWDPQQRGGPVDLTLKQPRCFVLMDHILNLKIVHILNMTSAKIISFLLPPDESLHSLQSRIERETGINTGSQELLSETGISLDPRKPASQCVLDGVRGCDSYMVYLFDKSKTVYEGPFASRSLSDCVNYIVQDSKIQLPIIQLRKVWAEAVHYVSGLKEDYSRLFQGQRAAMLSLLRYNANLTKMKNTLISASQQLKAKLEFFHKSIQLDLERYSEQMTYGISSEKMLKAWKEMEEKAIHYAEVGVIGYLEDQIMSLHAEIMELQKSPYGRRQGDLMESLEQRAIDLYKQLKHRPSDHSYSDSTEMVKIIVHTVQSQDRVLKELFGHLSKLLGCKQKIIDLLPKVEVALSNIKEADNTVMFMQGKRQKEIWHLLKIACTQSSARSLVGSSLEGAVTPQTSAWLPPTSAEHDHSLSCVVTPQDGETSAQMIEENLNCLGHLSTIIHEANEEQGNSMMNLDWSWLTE

[5] = target: Calcium/calmodulin-dependent protein kinase kinase 2 (Homo sapiens, UniProt Q96RR4); experiment: Inhibition of full-length human GST-tagged CAMKK2 using 5FAM-AKPKGNKDYHLQTCCGSLAYRRR-amide as substrate preincubated for 30 mins followed by substrate addition measured after 120 mins by fluorescence polarization assay
[6] = target: Insulin receptor (Homo sapiens, UniProt P06213); experiment: Inhibition of INSR (unknown origin); settings: read-out: pIC50 (converted)
Sequence of Insulin receptor (P06213 28-758 limits assumed): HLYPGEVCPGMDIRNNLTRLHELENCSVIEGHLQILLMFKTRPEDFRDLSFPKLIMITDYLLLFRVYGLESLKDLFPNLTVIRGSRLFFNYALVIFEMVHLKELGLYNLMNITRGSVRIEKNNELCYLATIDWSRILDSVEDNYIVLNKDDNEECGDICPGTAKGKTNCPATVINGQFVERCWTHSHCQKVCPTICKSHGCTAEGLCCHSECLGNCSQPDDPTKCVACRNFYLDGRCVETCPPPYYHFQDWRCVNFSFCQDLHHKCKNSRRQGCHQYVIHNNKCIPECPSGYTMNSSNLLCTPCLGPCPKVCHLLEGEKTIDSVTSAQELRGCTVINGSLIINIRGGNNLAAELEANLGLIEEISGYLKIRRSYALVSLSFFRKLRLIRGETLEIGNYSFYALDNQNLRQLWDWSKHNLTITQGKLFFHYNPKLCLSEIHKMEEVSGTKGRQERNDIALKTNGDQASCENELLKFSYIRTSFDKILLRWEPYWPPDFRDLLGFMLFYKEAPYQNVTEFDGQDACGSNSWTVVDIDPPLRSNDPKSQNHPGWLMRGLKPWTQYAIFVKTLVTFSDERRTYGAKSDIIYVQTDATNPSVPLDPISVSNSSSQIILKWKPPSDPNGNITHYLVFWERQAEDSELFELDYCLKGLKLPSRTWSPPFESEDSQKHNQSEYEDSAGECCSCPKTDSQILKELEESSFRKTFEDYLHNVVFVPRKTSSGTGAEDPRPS
Sequence of Insulin receptor (P06213 763-1382 limits assumed): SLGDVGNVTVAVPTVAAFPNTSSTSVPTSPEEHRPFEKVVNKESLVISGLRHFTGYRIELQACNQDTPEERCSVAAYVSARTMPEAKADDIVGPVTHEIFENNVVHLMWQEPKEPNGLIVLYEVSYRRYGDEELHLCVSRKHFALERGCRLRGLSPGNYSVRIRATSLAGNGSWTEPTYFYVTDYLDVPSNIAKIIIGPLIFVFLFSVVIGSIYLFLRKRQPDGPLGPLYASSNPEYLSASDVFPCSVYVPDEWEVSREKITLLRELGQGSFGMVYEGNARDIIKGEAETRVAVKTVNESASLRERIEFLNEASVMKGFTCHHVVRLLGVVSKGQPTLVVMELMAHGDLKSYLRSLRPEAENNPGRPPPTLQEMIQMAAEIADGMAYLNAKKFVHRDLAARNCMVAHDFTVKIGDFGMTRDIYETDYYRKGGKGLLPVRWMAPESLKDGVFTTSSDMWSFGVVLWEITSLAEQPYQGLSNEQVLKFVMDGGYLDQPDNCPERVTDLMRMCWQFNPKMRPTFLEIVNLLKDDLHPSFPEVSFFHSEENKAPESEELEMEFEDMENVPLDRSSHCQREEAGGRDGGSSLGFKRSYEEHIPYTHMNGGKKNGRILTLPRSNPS

Sequence of Calcium/calmodulin-dependent protein kinase kinase 2 (Mus musculus, UniProt Q8C078) (Q8C078 whole entry): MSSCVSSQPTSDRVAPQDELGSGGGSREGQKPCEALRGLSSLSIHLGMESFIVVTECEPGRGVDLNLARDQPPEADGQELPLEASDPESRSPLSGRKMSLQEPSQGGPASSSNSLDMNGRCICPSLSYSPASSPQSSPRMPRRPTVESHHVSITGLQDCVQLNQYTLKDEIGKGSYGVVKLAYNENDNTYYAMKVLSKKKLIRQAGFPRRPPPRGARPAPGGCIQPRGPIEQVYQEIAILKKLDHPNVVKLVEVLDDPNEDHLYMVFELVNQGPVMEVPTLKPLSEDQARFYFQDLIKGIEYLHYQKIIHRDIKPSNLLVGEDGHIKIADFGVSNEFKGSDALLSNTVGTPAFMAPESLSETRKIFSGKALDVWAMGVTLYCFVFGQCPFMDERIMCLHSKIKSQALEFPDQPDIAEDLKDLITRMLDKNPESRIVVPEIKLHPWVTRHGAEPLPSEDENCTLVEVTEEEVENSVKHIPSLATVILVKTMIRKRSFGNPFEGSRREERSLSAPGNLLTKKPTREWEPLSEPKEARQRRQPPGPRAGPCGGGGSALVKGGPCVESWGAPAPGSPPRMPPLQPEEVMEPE
Sequence of Mitogen-activated protein kinase 8 (P45983 whole entry): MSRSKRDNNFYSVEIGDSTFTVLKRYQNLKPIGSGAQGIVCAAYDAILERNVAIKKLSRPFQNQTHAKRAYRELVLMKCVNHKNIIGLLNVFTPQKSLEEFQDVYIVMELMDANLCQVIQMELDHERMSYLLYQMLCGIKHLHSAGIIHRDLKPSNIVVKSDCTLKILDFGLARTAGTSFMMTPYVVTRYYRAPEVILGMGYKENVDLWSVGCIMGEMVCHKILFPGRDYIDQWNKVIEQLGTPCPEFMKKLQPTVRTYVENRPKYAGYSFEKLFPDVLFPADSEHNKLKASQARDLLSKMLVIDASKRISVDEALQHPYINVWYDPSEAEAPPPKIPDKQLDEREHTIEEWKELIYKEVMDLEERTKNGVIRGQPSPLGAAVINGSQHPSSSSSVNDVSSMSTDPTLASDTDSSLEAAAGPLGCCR
Sequence of Calcium/calmodulin-dependent protein kinase kinase 2 (Homo sapiens, UniProt Q96RR4) (Q96RR4 whole entry): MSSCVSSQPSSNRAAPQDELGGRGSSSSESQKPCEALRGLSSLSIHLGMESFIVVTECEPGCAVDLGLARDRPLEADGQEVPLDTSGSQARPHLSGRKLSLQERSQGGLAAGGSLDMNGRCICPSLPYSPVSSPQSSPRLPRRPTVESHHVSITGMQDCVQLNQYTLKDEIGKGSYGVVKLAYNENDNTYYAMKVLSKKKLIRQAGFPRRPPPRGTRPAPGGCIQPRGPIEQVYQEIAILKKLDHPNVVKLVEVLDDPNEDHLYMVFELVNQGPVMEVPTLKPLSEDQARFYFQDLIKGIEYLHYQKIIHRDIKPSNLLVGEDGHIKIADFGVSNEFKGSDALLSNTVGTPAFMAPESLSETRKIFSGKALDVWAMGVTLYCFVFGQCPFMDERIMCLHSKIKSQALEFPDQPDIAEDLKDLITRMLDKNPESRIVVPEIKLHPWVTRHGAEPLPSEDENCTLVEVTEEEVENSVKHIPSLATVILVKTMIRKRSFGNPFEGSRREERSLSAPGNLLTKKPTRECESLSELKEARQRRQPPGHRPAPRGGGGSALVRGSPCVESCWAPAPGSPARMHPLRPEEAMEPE

SMILES | solubility at 1 h [1] [µM] | IC50 [2] [nM] | IC50 [3] [nM] | IC50 [4] [nM] | IC50 [5] [nM] | IC50 [6] [nM]
Cc1ccc2c(-c3ccc(C(=O)O)c(C4CCCC4)c3)c[nH]c2n1 | > 279 | > 10000 | – | – | – | –
CN(C)Cc1ccc(-c2cc3c(-c4ccc(C(N)=O)cc4)ccnc3[nH]2)cc1 | 157 (≈ 58.2 µg/mL) | 158 | 79.4 | 79.4 | 3.16 to 25.1 | 316
NC(=O)c1ccc(-c2c[nH]c3ncc(-c4ccccc4C(F)(F)F)cc23)cc1C1CCCC1 | 12 (≈ 5.39 µg/mL) | – | – | – | – | –
CN(C)Cc1cccc(-c2cc3c(-c4ccc(C(N)=O)cc4)ccnc3[nH]2)c1 | 56 (≈ 20.7 µg/mL) | 126 | 631 | 79.4 | 3.98 to 31.6 | 631
c1ccc(-c2cnc3[nH]cc(-c4ccc(-c5nn[nH]n5)cc4)c3c2)cc1 | 276 (≈ 93.4 µg/mL) | – | – | – | – | –
CC(C)c1cc(-c2c[nH]c3ncc(-c4ccccc4)cc23)ccc1C(=O)O | > 439 | 1260 | – | – | – | –
NC(=O)c1ccc(-c2c[nH]c3ncc(-c4ccccc4OC(F)(F)F)cc23)cc1C1CCCC1 | 2 (≈ 0.931 µg/mL) | > 10000 | – | – | – | –
Cc1cc(OCCN2CCOCC2)ccc1-c1cc2c(-c3ccc(C(N)=O)cc3)ccnc2[nH]1 | 11 (≈ 5.02 µg/mL) | 158 | 200 | 126 | 1.58 | 1260
CS(=O)(=O)c1cccc(-c2cnc3[nH]cc(-c4ccc(C(N)=O)cc4)c3c2)c1 | > 115 | – | – | – | – | –
Cc1c(CN2CCOCC2)cccc1-c1cc2c(-c3ccc(C(N)=O)cc3)ccnc2[nH]1 | 18 (≈ 7.68 µg/mL) | 200 | 316 | 100 | 1.58 to 12.6 | 1260
Cc1c(OCCN2CCOCC2)cccc1-c1cc2c(-c3ccc(C(N)=O)cc3)ccnc2[nH]1 | 17 (≈ 7.76 µg/mL) | 251 | 251 | 158 | 2 to 15.8 | 3160
CN(C)CCCNC(=O)c1cccc(-c2cc3c(-c4ccc(C(N)=O)cc4)ccnc3[nH]2)c1 | – | 3980 | 631 | 126 | 2.51 to 12.6 | 3160
Cc1ccc(CN2CCOCC2)cc1-c1cc2c(-c3ccc(C(N)=O)cc3)ccnc2[nH]1 | 2 (≈ 0.853 µg/mL) | 31.6 | 6310 | 3160 | 1.58 to 15.8 | > 10000
O=C(O)c1ccc(-c2c[nH]c3ncc(-c4ccccc4)cc23)cc1 | 82 (≈ 25.8 µg/mL) | – | – | – | 200 | –
NC(=O)c1ccc(-c2c[nH]c3ncc(-c4ccccc4Oc4ccccc4)cc23)cc1C1CCCC1 | 52 (≈ 24.6 µg/mL) | > 10000 | – | – | – | –
Cc1ccc(CN2CCOCC2)cc1-c1cc2c(-c3ccc(C(N)=O)c(C(C)C)c3)ccnc2[nH]1 | 1 (≈ 0.469 µg/mL) | 200 | 631 | 158 | 1.58 to 20 | > 10000
COc1ccccc1-c1cc2c(-c3ccc(C(N)=O)cc3)ccnc2[nH]1 | 16 (≈ 5.49 µg/mL) | 794 | 158 | 158 | 3.16 to 20 | 1580
NC(=O)c1ccc(-c2c[nH]c3ncc(-c4ccccc4Oc4ccccc4)cc23)cc1 | 9 (≈ 3.65 µg/mL) | – | – | – | – | –
NC(=O)c1ccc(-c2c[nH]c3ncc(-c4ccccc4O)cc23)cc1C1CCCC1 | 6 (≈ 2.38 µg/mL) | 3980 | – | – | – | –
CN(C)CCCNC(=O)c1ccc(-c2cc3c(-c4ccc(C(N)=O)cc4)ccnc3[nH]2)cc1 | 29 (≈ 12.8 µg/mL) | > 10000 | 126 | 79.4 | 1.58 to 12.6 | 158
CS(=O)(=O)Nc1cccc(-c2cc3c(-c4ccc(C(N)=O)cc4)ccnc3[nH]2)c1 | 13 (≈ 5.28 µg/mL) | 3160 | 200 | 158 | 3.16 to 12.6 | 1260

SMILES | solubility at 1 h [1] [µM] | IC50 [2] [nM] | IC50 [3] [nM] | IC50 [4] [nM] | IC50 [5] [nM] | IC50 [6] [nM]
CC(C)Cc1cc(-c2c[nH]c3ncc(-c4ccccc4)cc23)ccc1C(=O)O | 333 (≈ 123 µg/mL) | – | – | – | 5.01 to 25.1 | –
COc1ccccc1-c1cnc2[nH]cc(-c3ccc(C(N)=O)c(C4CCCC4)c3)c2c1 | 1 (≈ 0.412 µg/mL) | > 10000 | – | – | – | –
CC(C)c1cc(-c2c[nH]c3nc(C#N)ccc23)ccc1C(=O)O | > 172 | 6310 | – | – | – | –
CC(C)c1cc(-c2c[nH]c3nc(C#N)ccc23)ccc1C(N)=O | 14 (≈ 4.26 µg/mL) | – | – | – | 1260 to 10000 | –
N#Cc1ccc2c(-c3ccc(C(=O)O)c(C4CCCC4)c3)c[nH]c2n1 | 155 (≈ 51.4 µg/mL) | 6310 | – | – | – | –
Cc1ccc(OCCN2CCOCC2)cc1-c1cc2c(-c3ccc(C(N)=O)cc3)ccnc2[nH]1 | 17 (≈ 7.76 µg/mL) | – | 158 | 200 | 2 to 31.6 | 3980
N#Cc1ccc2c(-c3ccc(C(=O)O)cc3)c[nH]c2n1 | 235 (≈ 61.9 µg/mL) | – | – | – | 2510 to 10000 | –
CS(=O)(=O)Nc1ccc(-c2cc3c(-c4ccc(C(N)=O)cc4)ccnc3[nH]2)cc1 | 5 (≈ 2.03 µg/mL) | 316 | 63.1 | 31.6 | 2 to 12.6 | 316
CN(C)c1ccccc1-c1cnc2[nH]cc(-c3ccc(C(N)=O)c(C4CCCC4)c3)c2c1 | 2 (≈ 0.849 µg/mL) | > 10000 | – | – | – | –
N#CCc1ccccc1-c1cnc2[nH]cc(-c3ccc(C(N)=O)c(C4CCCC4)c3)c2c1 | 96 (≈ 40.4 µg/mL) | – | – | – | – | –
NC(=O)c1ccc2c(-c3ccc(C(=O)O)c(C4CCCC4)c3)c[nH]c2n1 | > 205 | – | – | – | 1260 to 10000 | –
CC(C)Oc1ccccc1-c1cnc2[nH]cc(-c3ccc(C(N)=O)c(C4CCCC4)c3)c2c1 | – | > 10000 | – | – | – | –
O=C(O)c1ccc(-c2c[nH]c3ncc(-c4ccccc4)cc23)cc1C1CCCC1 [GSK-650394] | 150 (≈ 57.4 µg/mL) | 1260 | – | – | – | –
CCc1cc(-c2c[nH]c3ncc(-c4ccccc4)cc23)ccc1C(=O)O | 178 (≈ 60.9 µg/mL) | – | – | – | 20 | –
O=C(O)c1ccc(-c2c[nH]c3ncccc23)cc1C1CCCC1 | > 290 | 3980 | – | – | – | –
Cc1cc(-c2c[nH]c3ncc(-c4ccccc4)cc23)ccc1C(=O)O | 100 (≈ 32.8 µg/mL) | – | – | – | – | –
COC(=O)c1ccc(-c2c[nH]c3ncc(-c4ccccc4)cc23)cc1 | 5 (≈ 1.64 µg/mL) | – | – | – | 1260 | –
O=C(O)c1ccc(-c2c[nH]c3ncc(-c4ccccc4Oc4ccccc4)cc23)cc1 | 24 (≈ 9.75 µg/mL) | – | – | – | – | –
N#Cc1ccc2c(-c3ccc(C(N)=O)c(C4CCCC4)c3)c[nH]c2n1 | 7 (≈ 2.31 µg/mL) | – | – | – | 1260 to 10000 | –
CS(=O)(=O)c1cccc(-c2cnc3[nH]cc(-c4ccc(C(=O)O)cc4)c3c2)c1 | 177 (≈ 69.5 µg/mL) | – | – | – | – | –
